{"source": "ChEMBL document CHEMBL3580571", "about": "“Bis-arylidene oxindole-betulinic Acid conjugate: a fluorescent cancer cell detector with potent anticancer activity” (ACS Med Chem Lett, 2015)", "key": {"[1]": {"experiment": "Cellular uptake in mouse NIH/3T3 cells at 2 uM after 4 hrs by fluorescence microscopic analysis", "type": "ADME, cell-based", "conditions": "nih3t3, 4 h", "procedure,_shortened": "(§1)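 Live cells were examined by fluorescence microscopy for uptake of the intrinsically fluorescent molecules, with untreated cells as control. Uptake was also quantified as % uptake per microgram of cellular protein. Fluorescence values were normalized to the absorption values of each molecule because their absorptivities differ.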"}, "[2]": {"experiment": "Cellular uptake in mouse B16F10 cells at 2 uM after 4 hrs by fluorescence microscopic analysis", "type": "ADME, cell-based", "conditions": "b16-f10, 4 h", "procedure,_shortened": "as §1"}, "[3]": {"experiment": "Cellular uptake in human PANC1 cells at 2 uM after 4 hrs by fluorescence microscopic analysis", "type": "ADME, cell-based", "conditions": "panc-1, 4 h", "procedure,_shortened": "as §1"}, "[4]": {"experiment": "Cytotoxicity against mouse B16F10 cells assessed as cell killing effect after 72 hrs by MTT assay", "type": "functional, cell-based", "conditions": "B16-F10, 72 h", "procedure,_shortened": "(§2)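 Cells were treated continuously for 72 h. Cytotoxicity is reported as IC50 in μM.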"}, "MDA-MB-231": {"test_system": "MDA-MB-231", "experiment": "Cytotoxicity against human MDA-MB-231 cells assessed as cell killing effect after 72 hrs by MTT assay", "type": "functional, cell-based", "conditions": "MDA-MB-231, 72 h", "procedure,_shortened": "as §2"}, "[5]": {"experiment": "Cytotoxicity against human PANC1 cells assessed as cell killing effect after 72 hrs by MTT assay", "type": "functional, cell-based", "conditions": "PANC-1, 72 h", "procedure,_shortened": "as §2"}, "A549": {"test_system": "A549", "experiment": "Cytotoxicity against human A549 cells assessed as cell killing effect after 72 hrs by MTT assay", "type": "functional, cell-based", "conditions": "A549, 72 h", "procedure,_shortened": "as §2"}, "[6]": {"experiment": "Induction of reactive oxygen species generation in mouse NIH/3T3 cells at 2 uM after 36 hrs by DCFDA dye-based fluorescence microscopic analysis", "type": "cell-based", "conditions": "nih3t3, 36 h", "procedure,_shortened": "(§3)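 Treated cells were imaged for ROS by fluorescence microscopy at 20× magnification, with untreated cells as control.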"}, "B16-F10 [7]": {"test_system": "B16-F10", "experiment": "Induction of apoptosis in mouse B16F10 cells assessed as early apoptotic cells at 2 uM after 45 hrs by annexinV-FITC/propidium iodide staining-based flow cytometric analysis (reference value: 0.1%)", "type": "functional", "procedure,_shortened": "(§4)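 Treated B16F10 cells were double-stained with annexin V and propidium iodide and analysed by flow cytometry, with untreated cells as control. Quadrants: Q1 PI-only (necrotic); Q2 double-positive (post-apoptotic); Q4 annexin-only (apoptotic); Q3 double-negative (healthy).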"}, "B16-F10 [8]": {"test_system": "B16-F10", "experiment": "Induction of apoptosis in mouse B16F10 cells assessed as late apoptotic cells at 2 uM after 45 hrs by annexinV-FITC/propidium iodide staining-based flow cytometric analysis (reference value: 0.8%)", "type": "functional", "procedure,_shortened": "as §4"}, "B16-F10 [9]": {"test_system": "B16-F10", "experiment": "Induction of apoptosis in mouse B16F10 cells assessed as necrotic cells at 2 uM after 45 hrs by annexinV-FITC/propidium iodide staining-based flow cytometric analysis (reference value: 9%)", "type": "functional", "procedure,_shortened": "as §4"}, "B16-F10 [10]": {"test_system": "B16-F10", "experiment": "Induction of apoptosis in mouse B16F10 cells assessed as viable cells at 2 uM after 45 hrs by annexinV-FITC/propidium iodide staining-based flow cytometric analysis (reference value: 90.1%)", "type": "functional", "conditions": "B16-F10, 45 h, read-out: Activity", "procedure,_shortened": "as §4"}, "MCF7": {"test_system": "MCF7", "experiment": "Cytotoxicity against human MCF7 cells assessed as cell killing effect after 72 hrs by MTT assay", "type": "functional, cell-based", "conditions": "MCF7, 72 h", "procedure,_shortened": "as §2"}, "OVCAR-3": {"test_system": "OVCAR-3", "experiment": "Cytotoxicity against human OVCAR3 cells assessed as cell killing effect after 72 hrs by MTT assay", "type": "functional, cell-based", "conditions": "OVCAR-3, 72 h", "procedure,_shortened": "as §2"}, "CHO": {"test_system": "CHO", "experiment": "Cytotoxicity against CHO cells assessed as cell killing effect after 72 hrs by MTT assay", "type": "cell-based", "conditions": "Cricetulus griseus", "procedure,_shortened": "as §2"}, "[11]": {"experiment": "Cytotoxicity against mouse NIH/3T3 cells assessed as cell killing effect after 72 hrs by MTT assay", "type": "cell-based", "conditions": "NIH3T3, 72 h", "procedure,_shortened": "as §2"}, "B16-F10 [12]": {"test_system": "B16-F10", "experiment": "Induction of reactive oxygen species generation in mouse B16F10 cells at 2 uM after 36 hrs by DCFDA dye-based fluorescence microscopic analysis", "type": "functional, cell-based", "procedure,_shortened": "as §3"}}, "note": "Active and inactive are the calls of the source. The rule behind the calls is not given here."}
{"smiles": "COc1ccc(CN2C(=O)/C(=C(/c3ccc(O)cc3)c3ccc(OCCCN)cc3)c3ccccc32)cc1", "values": [{"measurement": "Drug uptake", "setting": "[1]", "value": "Not Active"}, {"measurement": "Drug uptake", "setting": "[2]", "value": "Active"}, {"measurement": "Drug uptake", "setting": "[3]", "value": "Active"}, {"measurement": "IC50", "setting": "[4]", "value": "> 20", "unit": "µM"}, {"measurement": "IC50", "setting": "MDA-MB-231", "value": "> 20", "unit": "µM"}, {"measurement": "IC50", "setting": "[5]", "value": "> 20", "unit": "µM"}, {"measurement": "IC50", "setting": "A549", "value": 1360, "unit": "nM"}, {"measurement": "Activity", "setting": "[6]", "value": "Non-toxic"}, {"measurement": "Activity", "setting": "B16-F10 [7]", "value": 0, "unit": "%"}, {"measurement": "Activity", "setting": "B16-F10 [8]", "value": 0.9, "unit": "%"}, {"measurement": "Activity", "setting": "B16-F10 [9]", "value": 8.4, "unit": "%"}, {"measurement": "viability at 2 µM", "setting": "B16-F10 [10]", "value": 90.7, "unit": "%"}]}
{"smiles": "COc1ccc(CN2C(=O)C(=C(c3ccc(O)cc3)c3ccc(O)cc3)c3ccccc32)cc1", "values": [{"measurement": "Drug uptake", "setting": "[1]", "value": "Active"}, {"measurement": "Drug uptake", "setting": "[2]", "value": "Active"}, {"measurement": "Drug uptake", "setting": "[3]", "value": "Active"}, {"measurement": "IC50", "setting": "MCF7", "value": "> 20", "unit": "µM"}, {"measurement": "IC50", "setting": "[4]", "value": "> 20", "unit": "µM"}, {"measurement": "IC50", "setting": "OVCAR-3", "value": "> 20", "unit": "µM"}, {"measurement": "IC50", "setting": "MDA-MB-231", "value": "> 20", "unit": "µM"}, {"measurement": "IC50", "setting": "[5]", "value": "> 20", "unit": "µM"}, {"measurement": "IC50", "setting": "CHO", "value": "> 20", "unit": "µM"}, {"measurement": "IC50", "setting": "[11]", "value": "> 20", "unit": "µM"}, {"measurement": "Activity", "setting": "[6]", "value": "Non-toxic"}, {"measurement": "Activity", "setting": "B16-F10 [7]", "value": 0.2, "unit": "%"}, {"measurement": "Activity", "setting": "B16-F10 [8]", "value": 1.7, "unit": "%"}, {"measurement": "Activity", "setting": "B16-F10 [9]", "value": 5.1, "unit": "%"}, {"measurement": "viability at 2 µM", "setting": "B16-F10 [10]", "value": 93, "unit": "%"}]}
{"smiles": "C=C(C)[C@@H]1CC[C@]2(C(=O)O)CC[C@]3(C)[C@H](CC[C@@H]4[C@@]5(C)CC[C@H](O)C(C)(C)[C@@H]5CC[C@]43C)[C@@H]12", "note": "[BETULINIC ACID]", "values": [{"measurement": "IC50", "setting": "MCF7", "value": 10.5, "unit": "µM"}, {"measurement": "IC50", "setting": "[4]", "value": "> 20", "unit": "µM"}, {"measurement": "IC50", "setting": "OVCAR-3", "value": 8.37, "unit": "µM"}, {"measurement": "IC50", "setting": "MDA-MB-231", "value": "> 20", "unit": "µM"}, {"measurement": "IC50", "setting": "[5]", "value": 10.2, "unit": "µM"}, {"measurement": "IC50", "setting": "A549", "value": "> 20000", "unit": "nM"}, {"measurement": "IC50", "setting": "CHO", "value": "> 20", "unit": "µM"}, {"measurement": "IC50", "setting": "[11]", "value": "> 20", "unit": "µM"}, {"measurement": "Activity", "setting": "B16-F10 [12]", "value": "Active"}, {"measurement": "Activity", "setting": "[6]", "value": "Non-toxic"}, {"measurement": "Activity", "setting": "B16-F10 [7]", "value": 0.3, "unit": "%"}, {"measurement": "Activity", "setting": "B16-F10 [8]", "value": 0.9, "unit": "%"}, {"measurement": "Activity", "setting": "B16-F10 [9]", "value": 0, "unit": "%"}, {"measurement": "viability at 2 µM", "setting": "B16-F10 [10]", "value": 98.8, "unit": "%"}]}
{"smiles": "C=C(C)[C@@H]1CC[C@]2(C(=O)NCCCNC(=S)Nc3ccc4c(c3)C(=O)OC43c4ccc(O)cc4Oc4cc(O)ccc43)CC[C@]3(C)[C@H](CC[C@@H]4[C@@]5(C)CC[C@H](O)C(C)(C)[C@@H]5CC[C@]43C)[C@@H]12", "values": [{"measurement": "Drug uptake", "setting": "[1]", "value": "Not Active"}, {"measurement": "Drug uptake", "setting": "[2]", "value": "Active"}, {"measurement": "Drug uptake", "setting": "[3]", "value": "Active"}, {"measurement": "IC50", "setting": "[4]", "value": 20, "unit": "µM"}, {"measurement": "IC50", "setting": "[5]", "value": 9.78, "unit": "µM"}, {"measurement": "IC50", "setting": "[11]", "value": "> 20", "unit": "µM"}]}
{"smiles": "COc1cccc2c1C(=O)c1c(O)c3c(c(O)c1C2=O)C[C@@](O)(C(=O)CO)C[C@@H]3O[C@H]1C[C@H](N)[C@H](O)[C@H](C)O1", "note": "[DOXORUBICIN]", "values": [{"measurement": "Drug uptake", "setting": "[1]", "value": "Active"}, {"measurement": "Drug uptake", "setting": "[2]", "value": "Active"}, {"measurement": "Drug uptake", "setting": "[3]", "value": "Active"}, {"measurement": "IC50", "setting": "[4]", "value": 0.663, "unit": "µM"}, {"measurement": "IC50", "setting": "[5]", "value": 1.03, "unit": "µM"}, {"measurement": "IC50", "setting": "[11]", "value": 7.21, "unit": "µM"}, {"measurement": "Activity", "setting": "B16-F10 [12]", "value": "Active"}, {"measurement": "Activity", "setting": "[6]", "value": "Toxic"}, {"measurement": "Activity", "setting": "B16-F10 [7]", "value": 1.1, "unit": "%"}, {"measurement": "Activity", "setting": "B16-F10 [8]", "value": 21.4, "unit": "%"}, {"measurement": "Activity", "setting": "B16-F10 [9]", "value": 34.1, "unit": "%"}, {"measurement": "viability at 2 µM", "setting": "B16-F10 [10]", "value": 43.4, "unit": "%"}]}
{"smiles": "C=C(C)[C@@H]1CC[C@]2(C(=O)NCCCOc3ccc(/C(=C4\\C(=O)N(Cc5ccc(OC)cc5)c5ccccc54)c4ccc(O)cc4)cc3)CC[C@]3(C)[C@H](CC[C@@H]4[C@@]5(C)CC[C@H](O)C(C)(C)[C@@H]5CC[C@]43C)[C@@H]12", "values": [{"measurement": "Drug uptake", "setting": "[1]", "value": "Not Active"}, {"measurement": "Drug uptake", "setting": "[2]", "value": "Active"}, {"measurement": "Drug uptake", "setting": "[3]", "value": "Active"}, {"measurement": "IC50", "setting": "MCF7", "value": 7.4, "unit": "µM"}, {"measurement": "IC50", "setting": "[4]", "value": 2.3, "unit": "µM"}, {"measurement": "IC50", "setting": "OVCAR-3", "value": 6.05, "unit": "µM"}, {"measurement": "IC50", "setting": "MDA-MB-231", "value": 1.26, "unit": "µM"}, {"measurement": "IC50", "setting": "[5]", "value": 2.63, "unit": "µM"}, {"measurement": "IC50", "setting": "A549", "value": 2560, "unit": "nM"}, {"measurement": "IC50", "setting": "CHO", "value": "> 20", "unit": "µM"}, {"measurement": "IC50", "setting": "[11]", "value": "> 20", "unit": "µM"}, {"measurement": "Activity", "setting": "B16-F10 [12]", "value": "Active"}, {"measurement": "Activity", "setting": "[6]", "value": "Non-toxic"}, {"measurement": "Activity", "setting": "B16-F10 [7]", "value": 3.8, "unit": "%"}, {"measurement": "Activity", "setting": "B16-F10 [8]", "value": 54.6, "unit": "%"}, {"measurement": "Activity", "setting": "B16-F10 [9]", "value": 5, "unit": "%"}, {"measurement": "viability at 2 µM", "setting": "B16-F10 [10]", "value": 36.6, "unit": "%"}]}
